By MIC is commonly meant the smallest concentration in the dilution series that meets the test's criterion for growth inhibition.

Converted amounts (≈) assume the structure as drawn. Where a SMILES comes first, the peptide text is derived from it. Bridges are numbered along the chain shown (N, C = ends). [ ]: non-standard residue; d: D form. The star is where a group is joined. NMePhe(4-NMe2) = CN[C@@H](Cc1ccc(N(C)C)cc1)C(=O)O; Pip(4-oxo) = O=C1CCN[C@H](C(=O)O)C1; Picolinoyl(3-OH) = O=C(c1ncccc1O)*; Phg = N[C@H](C(=O)O)c1ccccc1; dAbu = CC[C@@H](N)C(=O)O

These results are taken from ChEMBL document CHEMBL1255307, “Role of the AheABC efflux pump in Aeromonas hydrophila intrinsic multidrug resistance” (2008).

What all share (assay type): functional
For assay [1], the system named is Escherichia coli. The assay can be described thus: Antimicrobial activity against acrAB-deficient Escherichia coli TG1 harboring plasmid pEX19Gm by agar dilution method. The gist of the method:
(§1)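 Agar dilution MICs on MH medium, final inoculum about 10^4 CFU per spot. Tested in A. hydrophila ATCC 7966T and E. coli TG1 strains (wild type, ΔaheB::kan or ΔacrAB), each carrying empty pEX19Gm or a pump-encoding plasmid (pEXAheABC, pUCAcrAB). Run at least in triplicate, mode value reported.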

Assay [2] in a line: (§2) Antimicrobial activity against aheB deficient kanamycin-resistant Aeromonas hydrophila subsp. hydrophila ATCC 7966 harboring plasmid pEX19Gm by agar dilution method in presence of 64 mg/L efflux pump inhibitor phenylalanine-arginine-beta-naphthylamide. Background: Agar dilution tests growth on a series of plates holding different concentrations.
The nature of assay [3]: (§3) Antimicrobial activity against aheB deficient kanamycin-resistant Aeromonas hydrophila subsp. hydrophila ATCC 7966 harboring plasmid pEX19Gm by agar dilution method. The gist of the method:
as §1

Assay [4] is described as follows: (§4) Antimicrobial activity against Aeromonas hydrophila subsp. hydrophila ATCC 7966 harboring plasmid pEX19Gm by agar dilution method in presence of 64 mg/L efflux pump inhibitor phenylalanine-arginine-beta-naphthylamide.
Assay [5] has as its system Escherichia coli. The assay can be described thus: Antimicrobial activity against Escherichia coli TG1 harboring plasmid pEX19Gm by agar dilution method. A digest of the protocol:
as §1

In assay [6] the test system is Escherichia coli. The assay can be described thus: Antimicrobial activity against acrAB-deficient Escherichia coli TG1 harboring AcrAB efflux pump by agar dilution method. A digest of the protocol:
as §1

Assay [7] in a line: (§5) Antimicrobial activity against aheB-deficient kanamycin-resistant Aeromonas hydrophila subsp. hydrophila ATCC 7966 harboring AheABC efflux pump by agar dilution method in presence of 64 mg/L efflux pump inhibitor phenylalanine-arginine-beta-naphthylamide.
Assay [8] is described as follows: (§6) Antimicrobial activity against aheB deficient kanamycin-resistant Aeromonas hydrophila subsp. hydrophila ATCC 7966 harboring AheABC efflux pump by agar dilution method. A digest of the protocol: as §1
In assay [9] the test system is Escherichia coli. In words: Antimicrobial activity against acrAB-deficient Escherichia coli TG1 harboring AheABC efflux pump by agar dilution method. A digest of the protocol:
as §1

Assay [10] in a line: (§7) Antimicrobial activity against Aeromonas hydrophila subsp. hydrophila ATCC 7966 harboring plasmid pEX19Gm by agar dilution method. The gist of the method: as §1
Assay [11] deals with Aeromonas hydrophila subsp. hydrophila ATCC 7966. The description is as §2.
Assay [12] has the same test system. The description is as §3. The gist of the method: as §1
For assay [13] the test system is unchanged. The assay is described as §4.
The test system is the same in assay [14]. Described as §5.
Assay [15] has the same test system. The description is as §6. A digest of the protocol:
as §1

The test system is the same in assay [16]. The description is as §7. The gist of the method: as §1

With `CC[C@H]1OC(=O)[C@H](C)[C@@H](O[C@H]2C[C@@](C)(OC)[C@@H](O)[C@H](C)O2)[C@H](C)[C@@H](O[C@@H]2O[C@H](C)C[C@H](N(C)C)[C@H]2O)[C@](C)(O)C[C@@H](C)C(=O)[C@H](C)[C@@H](O)[C@]1(C)O` [ERYTHROMYCIN], the MIC in the assay on Escherichia coli [1] was 1 µg/mL (≈ 1.36 µM); in assay [2], 1 µg/mL; in assay [3] it was 8 µg/mL (≈ 10.9 µM); in [4], 2 µg/mL; against Escherichia coli [5], 64 µg/mL (≈ 87.2 µM); against Escherichia coli [6], 128 µg/mL (≈ 174 µM). Besides, the minimal inhibitory concentration (MIC) turned out to be 2 µg/mL in assay [7], 64 µg/mL (≈ 87.2 µM) in assay [8], 32 µg/mL (≈ 43.6 µM) against Escherichia coli [9] and 16 µg/mL (≈ 21.8 µM) in assay [10].

On to `CC[C@H]1NC(=O)[C@@H](NC(=O)c2ncccc2O)[C@@H](C)OC(=O)[C@H](c2ccccc2)NC(=O)[C@@H]2CC(=O)CCN2C(=O)[C@H](Cc2ccc(N(C)C)cc2)N(C)C(=O)[C@@H]2CCCN2C1=O` [PRISTINAMYCIN 1A] ({Picolinoyl(3-OH)}-T[dAbu]P[NMePhe(4-NMe2)][Pip(4-oxo)][Phg]; ester 1-C), for which the MIC against Escherichia coli [1] is 4 µg/mL (≈ 4.61 µM); in assay [2] it was 1 µg/mL; in assay [3], 8 µg/mL (≈ 9.23 µM); in assay [4] it was 2 µg/mL; with Escherichia coli [5], 64 µg/mL (≈ 73.8 µM); with Escherichia coli [6], 64 µg/mL (≈ 73.8 µM). Further, the MIC in assay [7] was found to be 4 µg/mL; in assay [8], 128 µg/mL (≈ 148 µM); with Escherichia coli [9] it was 64 µg/mL (≈ 73.8 µM); in [10], 32 µg/mL (≈ 36.9 µM).

For `CN(C)c1ccc(O)c2c1C[C@H]1C[C@H]3[C@H](N(C)C)C(O)=C(C(N)=O)C(=O)[C@@]3(O)C(O)=C1C2=O` [MINOCYCLINE], the MIC was 0.12 µg/mL (≈ 0.262 µM) against Escherichia coli [1]; 0.25 µg/mL in assay [2]; 0.4 µg/mL (≈ 0.874 µM) in assay [3]; 0.5 µg/mL in assay [4]; 1 µg/mL (≈ 2.19 µM) in the assay on Escherichia coli [5]; 2 µg/mL (≈ 4.37 µM) in the assay on Escherichia coli [6]. The MIC in [7] came to 1 µg/mL; in [8] it was 2 µg/mL (≈ 4.37 µM); in the assay on Escherichia coli [9], 1 µg/mL (≈ 2.19 µM); in assay [10], 1 µg/mL (≈ 2.19 µM).

With `CCC[C@@H]1C[C@@H](C(=O)N[C@@H]([C@H]2O[C@H](SC)[C@H](O)[C@@H](O)[C@H]2O)[C@@H](C)O)N(C)C1` [LINCOMYCIN], the minimum inhibitory concentration (MIC) was 64 µg/mL (≈ 157 µM) with Escherichia coli [1]; 64 µg/mL in assay [2]; 64 µg/mL (≈ 157 µM) in assay [3]; 128 µg/mL in assay [4]; 1020 µg/mL (≈ 2520 µM) in the assay with Escherichia coli [5]; above 1020 µg/mL against Escherichia coli [6]. Besides, the MIC in [7] was found to be 256 µg/mL; in assay [8], 256 µg/mL (≈ 630 µM); with Escherichia coli [9] it was 512 µg/mL (≈ 1260 µM); in assay [10] it was 128 µg/mL (≈ 315 µM).

As for `CO[C@H]1/C=C/O[C@@]2(C)Oc3c(C)c(O)c4c(O)c(c(/C=N/N5CCN(C)CC5)c(O)c4c3C2=O)NC(=O)/C(C)=C\C=C\[C@H](C)[C@H](O)[C@@H](C)[C@@H](O)[C@@H](C)[C@H](OC(C)=O)[C@@H]1C` [RIFAMPIN], the MIC with Escherichia coli [1] was determined as 8 µg/mL (≈ 9.72 µM); in assay [2], 0.03 µg/mL; in assay [3] it was 1 µg/mL (≈ 1.22 µM); in assay [4] it was 0.06 µg/mL; in the assay with Escherichia coli [5], 16 µg/mL (≈ 19.4 µM); in the assay with Escherichia coli [6], 16 µg/mL (≈ 19.4 µM). The MIC in [7] worked out at 0.12 µg/mL; in assay [8], 4 µg/mL (≈ 4.86 µM); with Escherichia coli [9], 8 µg/mL (≈ 9.72 µM); in [10] it was 2 µg/mL (≈ 2.43 µM).

Regarding `COc1cc(Cc2cnc(N)nc2N)cc(OC)c1OC` [TRIMETHOPRIM], the MIC with Escherichia coli [1] stood at 0.05 µg/mL (≈ 0.172 µM); in assay [2], 4 µg/mL; in assay [3], 8 µg/mL (≈ 27.6 µM); in assay [4], 8 µg/mL; with Escherichia coli [5], 0.2 µg/mL (≈ 0.689 µM); in the assay on Escherichia coli [6] it was 0.05 µg/mL (≈ 0.172 µM). In addition, the MIC is 16 µg/mL in assay [7], 32 µg/mL (≈ 110 µM) in [8], 0.05 µg/mL (≈ 0.172 µM) against Escherichia coli [9] and 16 µg/mL (≈ 55.1 µM) in assay [10].

For the compound `CC[n+]1c(-c2ccccc2)c2cc(N)ccc2c2ccc(N)cc21.[Br-]` [HOMIDIUM BROMIDE], the MIC in the assay on Escherichia coli [1] worked out at 2 µg/mL; in assay [2], 64 µg/mL; in assay [3] it was 64 µg/mL; in assay [4], 128 µg/mL; with Escherichia coli [5], 512 µg/mL; in the assay on Escherichia coli [6], 512 µg/mL. Besides, the MIC in [7] came out at 512 µg/mL; in [8], 512 µg/mL; in the assay with Escherichia coli [9], 64 µg/mL; in assay [10], 128 µg/mL.

On to `CO/N=C(\C(=O)N[C@@H]1C(=O)N2C(C(=O)O)=C(COC(N)=O)CS[C@H]12)c1ccco1` [CEFUROXIME], for which the MIC with Escherichia coli [1] was determined as 0.5 µg/mL (≈ 1.18 µM); in assay [2], 0.25 µg/mL; in [3], 0.25 µg/mL (≈ 0.589 µM); in [4], 1 µg/mL; with Escherichia coli [5] it was 4 µg/mL (≈ 9.43 µM); in the assay with Escherichia coli [6], 8 µg/mL (≈ 18.9 µM). Also, the MIC came out at 4 µg/mL in assay [7], 4 µg/mL (≈ 9.43 µM) in assay [8], 2 µg/mL (≈ 4.71 µM) against Escherichia coli [9] and 1 µg/mL (≈ 2.36 µM) in assay [10].

Regarding `CN(C)c1ccc2cc3ccc(N(C)C)cc3nc2c1` [ACRIDINE ORANGE], the MIC against Escherichia coli [1] is 128 µg/mL (≈ 482 µM); in [2], 128 µg/mL; in [3], 256 µg/mL (≈ 965 µM); in assay [4], 256 µg/mL; in the assay with Escherichia coli [5], above 1020 µg/mL; against Escherichia coli [6], above 1020 µg/mL. Also, the MIC in [7] turned out to be 256 µg/mL; in assay [8], 1020 µg/mL (≈ 3860 µM); against Escherichia coli [9] it was 256 µg/mL (≈ 965 µM); in [10], 512 µg/mL (≈ 1930 µM).

As to `CC(=O)O[C@H]1C[C@@]2(C)[C@@H](C[C@@H](O)[C@H]3[C@@]4(C)CC[C@@H](O)[C@@H](C)[C@@H]4CC[C@@]32C)/C1=C(\CCC=C(C)C)C(=O)O` [FUSIDIC ACID], the MIC with Escherichia coli [1] was found to be 2 µg/mL (≈ 3.87 µM); in assay [2], 1 µg/mL; in [3], 64 µg/mL (≈ 124 µM); in assay [4] it was 2 µg/mL; against Escherichia coli [5], 512 µg/mL (≈ 991 µM); with Escherichia coli [6] it was 512 µg/mL (≈ 991 µM). The MIC in assay [7] came out at 8 µg/mL; in [8] it was 256 µg/mL (≈ 495 µM); against Escherichia coli [9], 128 µg/mL (≈ 248 µM); in assay [10], 128 µg/mL (≈ 248 µM).

In the case of `CCN1CCN(C(=O)N[C@@H](C(=O)N[C@@H]2C(=O)N3C(C(=O)O)=C(CSc4nnnn4C)CS[C@H]23)c2ccc(O)cc2)C(=O)C1=O` [CEFOPERAZONE], the MIC in the assay on Escherichia coli [1] was determined as 0.03 µg/mL (≈ 0.0465 µM); in assay [2], 0.06 µg/mL; in assay [3] it was 0.06 µg/mL (≈ 0.0929 µM); in [4], 0.25 µg/mL; against Escherichia coli [5], 0.25 µg/mL (≈ 0.387 µM); against Escherichia coli [6] it was 8 µg/mL (≈ 12.4 µM). For the same compound, the MIC in assay [7] amounted to 2 µg/mL; in assay [8], 2 µg/mL (≈ 3.1 µM); against Escherichia coli [9], 0.06 µg/mL (≈ 0.0929 µM); in assay [10], 0.25 µg/mL (≈ 0.387 µM).

As to TRIBUTYLSTANNANYL, the MIC with Escherichia coli [1] is 4 µg/mL; in [11], 2 µg/mL; in assay [12], 16 µg/mL; in assay [13], 2 µg/mL; against Escherichia coli [5], above 1020 µg/mL; with Escherichia coli [6], above 1020 µg/mL. Also, the MIC in [14] came to 4 µg/mL; in [15], 256 µg/mL; against Escherichia coli [9], 16 µg/mL; in assay [16], 32 µg/mL.
